ChEMBL document CHEMBL4396914, “Discovery of new azoles with potent activity against Candida spp. and Candida albicans biofilms through virtual screening” (Eur J Med Chem, 2019)
In brackets after ≈: the same amount, converted by molar mass.

Tests used:
[1] = tested on: Candida albicans; test: Disruption of Candida albicans SC5314 pre-formed mature biofilm assessed as reduction in biofilm biomass incubated for 24 hrs by spectrophotometry; format: functional
Outline: (§1)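 C. albicans SC5314 biofilms grown on a 96-peg lid (Calgary device, MBEC protocol) from 10^6 cfu/ml inoculum for 24 h at 37 °C. Pegs rinsed in 0.9% saline, then challenged 24 h at 35 °C with twofold dilutions, 512-0.5 µg/ml. MBIC: no well turbidity by visual inspection. MBEC: pegs sonicated into RPMI/2% glucose, regrowth overnight, OD 550 nm plus visual turbidity.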

[2] = tested on: Candida parapsilosis; test: Antifungal activity against azole-susceptible Candida parapsilosis ATCC 90018 assessed as reduction in fungal growth incubated for 48 hrs by broth microdilution method; format: functional; conditions: Lodderomyces parapsilosis, ATCC 90018, 48 h
Outline: (§2)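 CLSI broth microdilution in RPMI 1640 with MOPS at pH 7.0. Inoculum taken from 24-h Sabouraud subcultures, final 0.5-2.5×10^3 cfu/ml. Compounds in DMSO, twofold series 1024-0.125 µg/ml final. Incubated 48 h at 35 °C. MIC is the lowest concentration giving complete inhibition of visible growth. Fluconazole served as the reference.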

[3] = tested on: Pichia kudriavzevii; test: Antifungal activity against azole-susceptible Candida krusei ATCC 6258 assessed as reduction in fungal growth incubated for 48 hrs by broth microdilution method; format: functional; conditions: ATCC 6258, 48 h; outline: as §2
[4] = tested on: Candida albicans; test: Antifungal activity against azole-susceptible Candida albicans ATCC 90028 assessed as reduction in fungal growth incubated for 48 hrs by broth microdilution method; format: functional; conditions: ATCC 90028, 48 h; outline: as §2
[5] = tested on: Candida tropicalis; test: Antifungal activity against azole-resistant Candida tropicalis assessed as reduction in fungal growth incubated for 48 hrs by broth microdilution method; format: functional
Outline: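 CLSI broth microdilution in RPMI 1640 (glutamine, no bicarbonate) buffered to pH 7.0 with MOPS. Azole-resistant clinical C. tropicalis isolate, stored at -80 °C in glycerol, subcultured twice on Sabouraud dextrose agar. Inoculum from 24-h subcultures, final 0.5 to 2.5×10^3 cfu/ml. Compounds in DMSO, twofold final 1024–0.125 µg/ml. Incubated 35 °C, 48 h. MIC = lowest concentration fully inhibiting visible growth.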

[6] = tested on: Candida albicans; test: Antibiofilm activity against Candida albicans SC5314 assessed as inhibition of biofilm formation by turbidity based visual inspection method; format: functional; outline: as §1
[7] = tested on: Candida albicans; test: Antifungal activity against Candida albicans by broth dilution assay; format: functional; outline: as §2
[8] = tested on: U-937; test: Cytotoxicity against human U937 cells assessed as cell viability at 0.125 to 32 ug/ml incubated for 24 to 48 hrs by MTT assay; format: cell-based
Outline: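 MTT assay on U937 monocytic cells, 4×10³ cells/well, in RPMI-1640 with 10% FBS. Eight concentrations, 0.125-32 µg/ml, DMSO ≤0.32% v/v, each in triplicate. Exposure 24 or 48 h at 37 °C, 5% CO₂, then MTT for 4 h. Formazan dissolved in SDS/DMF, absorbance read at 570 nm. Viability calculated relative to untreated cells.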

SMILES	MBEC [1] [µg/mL]	MIC [2] [µg/mL]	MIC [3] [µg/mL]	MIC [4] [µg/mL]	MIC [5] [µg/mL]	MBIC [6] [µg/mL]	MIC [7] [µg/mL]	Activity [8]
O=C(/C=C/c1ccccc1)O/N=C(\Cn1ccnc1)c1ccc(Cl)cc1Cl	512	2 (≈ 5 µM)	4 (≈ 9.99 µM)	2 (≈ 5 µM)	64 (≈ 160 µM)	128	–	–
OC(Cn1cncn1)(Cn1cncn1)c1ccc(F)cc1F [FLUCONAZOLE]	–	0.5 (≈ 1.63 µM)	32 (≈ 104 µM)	0.5 (≈ 1.63 µM)	512 (≈ 1670 µM)	–	–	–
Cl.O=C(O/N=C(\Cn1ccnc1)c1ccc(Cl)cc1Cl)c1ccc([N+](=O)[O-])cc1	–	16	64	64	–	–	–	–
Cl.O=C(OC(Cn1ccnc1)c1ccc(Cl)cc1Cl)c1ccc([N+](=O)[O-])cc1 (racemic)	–	4	32	8	8	–	> 300	–
O=C(OC(Cn1ccnc1)c1ccc(Cl)cc1Cl)c1ccc(-c2ccc(-c3ccccc3)cc2)cc1 (racemic)	–	256 (≈ 499 µM)	256 (≈ 499 µM)	256 (≈ 499 µM)	–	–	–	–
O=C(O/N=C(\Cn1ccnc1)c1ccc(Cl)cc1Cl)c1ccc(-c2ccccc2)cc1	256	1 (≈ 2.22 µM)	1 (≈ 2.22 µM)	1 (≈ 2.22 µM)	256 (≈ 568 µM)	16	–	Non-Toxic
CCc1ccc(C(=O)O/N=C(\Cn2ccnc2)c2ccc(Cl)cc2Cl)cc1.Cl	–	128	256	128	8	–	–	–
Cl.O=C(OC(Cn1ccnc1)c1ccc(Cl)cc1Cl)c1ccc(N2CCOCC2)cc1 (racemic)	–	32	256	16	–	–	–	–
Cl.O=C(/C=C/c1ccccc1)OC(Cn1ccnc1)c1ccc(Cl)cc1Cl (racemic)	64	1	1	0.5	4	0.5	–	Non-Toxic
COc1ccc(C(=O)O/N=C(\Cn2ccnc2)c2ccc(Cl)cc2Cl)cc1	512	1 (≈ 2.47 µM)	1 (≈ 2.47 µM)	0.5 (≈ 1.24 µM)	64 (≈ 158 µM)	2	–	Non-Toxic
Cl.O=C(O/N=C(\Cn1ccnc1)c1ccc(Cl)cc1Cl)c1ccc(Cl)cc1Cl	–	64	64	64	–	–	–	–
CSc1ccc(C(=O)O/N=C(\Cn2ccnc2)c2ccc(Cl)cc2Cl)cc1.Cl	256	2	64	2	16	2	–	–
O=C(O/N=C(\Cn1ccnc1)c1ccc(Cl)cc1Cl)c1ccccc1	–	32 (≈ 85.5 µM)	32 (≈ 85.5 µM)	32 (≈ 85.5 µM)	–	–	–	–
OC(Cn1ccnc1)c1ccc(Cl)cc1Cl (centres undefined)	–	4 (≈ 15.6 µM)	128 (≈ 498 µM)	8 (≈ 31.1 µM)	256 (≈ 996 µM)	–	–	–
CSc1ccc(C(=O)OC(Cn2ccnc2)c2ccc(Cl)cc2Cl)cc1.Cl (racemic)	–	16	28	8	–	–	–	–
Cl.O=C(CCCc1ccccc1)OC(Cn1ccnc1)c1ccc(Cl)cc1Cl (racemic)	64	2	8	2	32	0.5	–	–
CC(C)c1ccc(C(=O)OC(Cn2ccnc2)c2ccc(Cl)cc2Cl)cc1.Cl (racemic)	–	128	128	256	–	–	–	–
CCc1ccc(C(=O)OC(Cn2ccnc2)c2ccc(Cl)cc2Cl)cc1.Cl (racemic)	–	256	256	256	–	–	–	–
Cl.O=C(OC(Cn1ccnc1)c1ccc(Cl)cc1Cl)c1cc2ccccc2[nH]1 (racemic)	128	0.25	0.5	0.125	1	2	–	Non-Toxic
O/N=C(\Cn1ccnc1)c1ccc(Cl)cc1Cl	–	32 (≈ 118 µM)	256 (≈ 948 µM)	32 (≈ 118 µM)	–	–	–	–
Cl.N#Cc1ccc(C(=O)OC(Cn2ccnc2)c2ccc(Cl)cc2Cl)cc1 (racemic)	–	4	64	8	16	–	–	–
